# Runt-CBFb FRET = inhibitors of RUNX1 Runt–CBFb binding, primary screen, biochemical, FRET, Cerulean-Runt, Venus-CBFb, uHTS; actives 0.46% (n = 220,000); Cerulean-Runt/Venus-CBFb FRET ratio 530/480, 1 h; Runt-related transcription factor 1 (Homo sapiens) + Core-binding factor subunit beta …; inhibition, % at 20 µM;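 active means inhibition over about 50% at 20 µM in the single-dose screen, limit read from the data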;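 further: 0% = DMSO wells and 100% = excess unlabeled CBFb competitor control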
# Target sequence (Q01196 whole entry, looked up): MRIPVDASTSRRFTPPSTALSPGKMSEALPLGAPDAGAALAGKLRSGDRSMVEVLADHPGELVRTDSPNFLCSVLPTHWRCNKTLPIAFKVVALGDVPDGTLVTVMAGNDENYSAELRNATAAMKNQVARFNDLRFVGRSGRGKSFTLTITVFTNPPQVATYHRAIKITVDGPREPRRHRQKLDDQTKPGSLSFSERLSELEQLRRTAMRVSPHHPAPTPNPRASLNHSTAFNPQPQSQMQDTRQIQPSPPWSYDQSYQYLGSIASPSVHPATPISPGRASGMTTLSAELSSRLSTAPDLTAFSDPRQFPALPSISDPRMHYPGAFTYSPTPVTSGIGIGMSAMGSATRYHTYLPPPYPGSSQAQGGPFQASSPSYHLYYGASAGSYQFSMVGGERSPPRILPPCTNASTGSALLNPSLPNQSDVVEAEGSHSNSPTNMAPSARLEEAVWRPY
# Target sequence (Q13951 whole entry, looked up): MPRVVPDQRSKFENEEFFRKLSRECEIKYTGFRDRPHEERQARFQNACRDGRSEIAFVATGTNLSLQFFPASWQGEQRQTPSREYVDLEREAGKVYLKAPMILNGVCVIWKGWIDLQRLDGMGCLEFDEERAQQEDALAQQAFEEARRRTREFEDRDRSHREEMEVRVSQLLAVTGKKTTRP
#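 Assay system: Cerulean-Runt domain / Medium: Tris 50 mM pH 7.5, KCl, K2SO4, 0.01% BSA / Timing: protein complex preformed 1 h, compound exposure 1 h, room temperature, dark / Measured by: FRET, excitation 422 nm, emission at 530 and 480 nm / Evaluation: loss of energy transfer signal / Control set: 5 µM unlabeled CBFb as full-inhibition high control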
# Hck Nef HTS = inhibitors of Nef-activated human Hck kinase, primary screen, biochemical, Z-Lyte FRET, 384-well, Hck-YEEI; Recombinant Hck-YEEI plus Nef, Z-Lyte FRET kinase assay; inhibition, % at 20 µM; actives 0.68% (n = 220,000); AID 463187, 2010;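 active means Hck-Nef kinase inhibition above about 50%, limit read from the data; inactive means inhibition below that limit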;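 further: 0% = DMSO with Hck plus Nef and 100% = Hck alone without Nef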
# RanGTP-Impb inh = inhibitors of RanGTP-importin-beta interaction, primary screen, biochemical, FRET, CFP-Ran, YFP-importin-beta, homogeneous; inhibition, % (concentration not given with the values); actives 1.1% (n = 300,000); Ran GTPase (GTP-bound) - importin-beta complex; cell-free CFP-Ran/YFP-importin-beta FRET ratio;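 active means more than half of the replicate wells show a fall in the fluorescence ratio signal beyond about 16%, limit read from the data, passing the limit was not always enough; inconclusive means exactly half of the replicate wells pass the set limit; inactive means fewer than half of replicates pass the limit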;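 further: 0% = DMSO wells and 100% = Ran loaded with GDP instead of GTP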
# p-CIP stab down = p/CIP-EGFP fusion destabilizers, primary screen, fluorescence, F442A cells | Q05BA5 | 16 h | decrease of EGFP signal, % at 10 µM | actives 0.01% (n = 290,000) | AID 1984, 2009;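 active means EGFP signal decrease of at least 30% at 10 µM or well 3 SD below plate mean, unless failing retest; inactive means the rest, including hits failing retest or dose response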
# Runt-SMMHC FRET = inhibitors of RUNX1 Runt–CBFb-SMMHC binding, primary screen, biochemical, FRET, Cerulean-Runt, Venus-CBFb-SMMHC, uHTS; Runt-related transcription factor 1 (Homo sapiens) + Core-binding factor subunit beta …; Cerulean-Runt/Venus-CBFb-SMMHC FRET ratio 530/480, 1 h; inhibition, % at 20 µM; actives 0.74% (n = 220,000); AID 1434, 2008;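 active means mean inhibition across duplicate retests at 20 µM reaching about 50%, limit read from the data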;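 further: 0% = DMSO wells and 100% = wells with excess untagged CBFb-SMMHC; inhibitors lower the FRET ratio by blocking Runt binding to CBFb-SMMHC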
# Pemphigus Ab inh = inhibitors of pemphigus antibody binding to DSG3, primary screen, biochemical, bead-based, flow cytometry, scFv-GFP | Desmoglein-3 (Homo sapiens), P32926 | DSG3-coupled beads, scFv-anti-DSG3-GFP binding; hits give low values | binding (percent of control), % at 10 µM | actives 0.48% (n = 310,000) | AID 588358, 2011;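 active means binding more than 3 SD below its plate's average and above zero; inconclusive means below that plate limit but binding exactly zero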;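 further: hits lower antibody fragment binding to DSG3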
# Starred values were filed as active, the others as inactive; ? = inconclusive; / = not tested or not shown; + = active, no number. Rows were chosen to be rich in hits. Some 2.1% of all compounds tested hit in one or more screens of this group.
SMILES,Runt-CBFb FRET,Hck Nef HTS,RanGTP-Impb inh,p-CIP stab down,Runt-SMMHC FRET,Pemphigus Ab inh
CC(C)CN(C(=O)CN1CCc2ccccc21)c1c(N)n(CC(C)C)c(=O)[nH]c1=O,35,3,8,-1,72*,113
c1cnc2nc3c4ccccc4c4ccccc4c3nc2c1,/,/,/,/,/,78*
Cc1ccc(NNC(=O)Nc2ccc(Cl)cc2)nn1,8,-39,0,9,39,92
O=C(c1ccccc1Cc1ccccc1)N1CCN(S(=O)(=O)c2ccccc2Br)CC1,/,/,2,/,/,97
O=C(COc1ccc(Cl)cc1)NCCNc1ccc([N+](=O)[O-])cc1,/,/,3,4,/,72*
CC1=CC(=C(C#N)C#N)C=C(C)N1Cc1ccc(Cl)cc1,2,4,-4,7,-2,-3.8*
Cc1onc(-c2ccccc2)c1CNS(=O)(=O)c1ccccc1[N+](=O)[O-],0,9,-2,-6,0,/
COC(=O)C1=CN(CC2CCCO2)C=C(C(=O)OC)C1c1ccsc1 (configuration not stated),88*,49,11,15,134*,86
CN(C)c1ccc(P(=O)(OCc2ccccc2)C(O)c2ccccc2)cc1 (configuration not stated),0,19,0,-17,3,113
CCOC(=O)/C(=C/C=C1\Sc2ccccc2N1CC)C(C)=O,-35,1,0,-81,-87,138
Cc1cccc(CN2CCCC(C(=O)c3ccc4c5c(cccc35)CC4)C2)n1 (configuration not stated),-2,154*,-4,-12,2,102
CSc1ccccc1NC(=O)CN(C)C(=O)C1CCN(C(=O)Nc2ccccc2)CC1,/,/,2,/,/,97
CCN(CC)c1ccc2c(C)c(CO)c(=O)oc2c1,21,+,132*,-8,86*,104
COC(=O)C1=CN(CC2CCCO2)C=C(C(=O)OC)C1c1ccccc1C(F)(F)F (configuration not stated),106*,31,62*,12,82*,100
C/C(=N/NC(=O)c1cccs1)c1c(C)[nH]n(-c2nc3ccccc3s2)c1=O,45,18,-7,-10,98*,106
COc1ccc(N2CCN(C(=O)COC(=O)/C=C/c3ccc(OC(F)F)cc3)CC2)cc1,/,/,1,/,/,90*
O=C(Oc1cc(=O)n2ccccc2n1)c1ccccc1,-3,8,5,16,6,106
CCOc1cc(/C=N/NC(=O)C(=O)Nc2cc(Cl)ccc2C)ccc1O,1,-1,3,-7,-8,94
O=C(CCc1nc(-c2ccccc2Cl)no1)Nc1cccnc1,/,/,5,4,/,94
COc1cc(C2CC(=O)N3CN(Cc4ccco4)CSC3=C2C#N)ccc1OCc1ccccc1 (configuration not stated),-1,4,0,-17,28,104
COc1ccc(S(=O)(=O)N2CCN(C(=O)c3cnc(C)cn3)CC2)cc1,1,5,-1,-4,1,105
CCOC(=S)NC(=O)c1sc2ccccc2c1Cl,0,2,53*,-21,2,98
Cc1cccc2nc(CSc3nc4ccccc4[nH]3)cn12,71*,15,4,-10,0,88
COc1ccccc1C1(O)C(=O)Nc2ccc(C)cc21 (configuration not stated),/,/,2,-11,/,92
COc1ccc(C2CC(c3ccc(Cl)cc3Cl)n3nc(N)nc3N2)cc1 (configuration not stated),/,7,4,5,-7,113
SMILES,Runt-CBFb FRET,Hck Nef HTS,RanGTP-Impb inh,p-CIP stab down,Runt-SMMHC FRET,Pemphigus Ab inh
CCOc1ccc2ncc(C(=O)c3ccc(OC)cc3)c(N3CCN(CC)CC3)c2c1,1,19,4,3,4,105
CC(NS(=O)(=O)c1ccc(Br)cc1)C(=O)NCCc1ccccc1 (configuration not stated),2,2,4,9,-4,131
c1ccc2c(Nc3nncs3)c3ccccc3nc2c1,9,26,59*,-16,17,96
Cc1ccc(-c2oc3ccccc3c(=O)c2OCC(=O)O)cc1,-3,-31,2,-8,0,96
CCc1ccc2c(CN3CCN(Cc4ccccc4)CC3)cc(=O)oc2c1,/,/,3,-8,/,128
CCCCOc1ccc(-c2nnn(C(C)C(=O)OCC)n2)cc1 (configuration not stated),-6,-1,91*,-2,-5,101
COc1ccc(C(=O)c2sc3nc(-c4ccc(OC)cc4)ccc3c2N)cc1,-6,0,23*,14,-3,26*
CCN1C=C(C(=O)OC)C(c2cccc(C)c2)C(C(=O)OC)=C1,49,66*,4,-16,61*,/
O=C(CC1OC(=O)c2ccccc21)Nc1cc(Cl)ccc1N1CCCC1 (configuration not stated),/,/,-2,/,/,100
Cc1cc(C)c2nc3nc(C)c(C)cc3c(N)c2c1,19,7,14,-16,92*,99
O=C(Nc1ccc([N+](=O)[O-])cc1Cl)c1cc(Cl)ccc1O,/,/,/,/,/,93
Cc1ccc(CNC(=O)CN(C(=O)C2(C)CC(=O)N=C3C=CC=CN32)c2cccc(C)c2C)cc1 (configuration not stated),/,/,1,1,/,/
CCn1c(C)c(C(C)=O)c(N2CCN(c3cccc(Cl)c3)CC2)nc1=S,-38,-3,29*,-14,54,274
CCc1cc2c(CN3CCN(Cc4ccccc4)CC3)cc(=O)oc2cc1O,/,/,88*,-25,/,99
CSCC[C@H](NC(=O)[C@@H]1CSC2c3ccccc3C(=O)N21)C(=O)N1CCC[C@H]1CO (some centres not stated),/,/,2,-3,/,/
Cc1ccc(NC(=O)NNC(=O)C2CCN(Cc3ccc(F)cc3Cl)CC2)cc1,0,22,-3,-8,0,50*
CCOC(=O)Nc1ccc(OC(=O)Oc2ccc(NC(=O)OCC)cc2)cc1,/,/,/,/,/,78*
O=C(NCc1ccccc1Cl)c1cc([N+](=O)[O-])ccc1Cl,1,20,1,3,-7,72*
COCCN(C(=O)CN1CCc2ccccc2C1)c1c(N)n(Cc2ccccc2)c(=O)[nH]c1=O,27,0,7,-11,74*,/
CSc1nc2ncc3c(n2n1)CC(C)(C)CC3=O,0,-12,?,6,-2,103
O=C1COc2ccc(C(=O)COC(=O)CCSc3ccccc3)cc2N1,0,13,1,8,-1,73*
c1ccc(-c2nc(N3CCCCC3)nc3ccccc23)cc1,35,6,41*,-10,118*,106
COc1cccc(NC(=O)c2ccc(-c3ccc([N+](=O)[O-])cc3)o2)c1,/,24,?,6,/,84*

# High-throughput results deposited in PubChem by several laboratories.
